From publication PMC11582619 (Communications Biology, 2024)
Entries after “also recorded” stand apart in the source; their conditions may differ.

How the values were obtained:
[1] = biological target: T1, Recombinant human SIRT1 protein (Homo sapiens, UniProt Q96EB6); assay: Microscale thermophoresis; type: binding; details: Kd between SIRT1 and compound (MST), recombinant human SIRT1, RED-NHS labelled
T1 sequence (Q96EB6 1-747): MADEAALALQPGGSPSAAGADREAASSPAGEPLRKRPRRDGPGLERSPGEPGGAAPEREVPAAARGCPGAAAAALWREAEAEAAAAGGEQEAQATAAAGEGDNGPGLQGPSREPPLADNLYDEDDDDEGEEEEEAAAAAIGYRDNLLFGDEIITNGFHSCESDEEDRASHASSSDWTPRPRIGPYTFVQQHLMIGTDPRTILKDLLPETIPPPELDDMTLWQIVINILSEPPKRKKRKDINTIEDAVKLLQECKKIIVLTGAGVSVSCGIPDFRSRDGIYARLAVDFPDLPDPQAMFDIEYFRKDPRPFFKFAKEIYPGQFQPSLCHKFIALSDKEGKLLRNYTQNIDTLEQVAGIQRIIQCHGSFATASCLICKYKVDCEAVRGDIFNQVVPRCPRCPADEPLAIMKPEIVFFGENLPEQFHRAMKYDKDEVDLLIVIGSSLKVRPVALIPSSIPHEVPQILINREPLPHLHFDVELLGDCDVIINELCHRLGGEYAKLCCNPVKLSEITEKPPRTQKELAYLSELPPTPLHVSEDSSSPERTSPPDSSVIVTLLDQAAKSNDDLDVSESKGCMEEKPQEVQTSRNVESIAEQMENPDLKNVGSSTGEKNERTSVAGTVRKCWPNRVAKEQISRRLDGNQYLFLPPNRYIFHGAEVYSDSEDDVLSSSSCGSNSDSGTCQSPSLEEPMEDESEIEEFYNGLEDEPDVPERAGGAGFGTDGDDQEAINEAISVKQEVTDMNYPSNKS
Procedure, shortened: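 Recombinant human SIRT1 labelled with RED-NHS dye (30 min, room temperature, dark) and gel-filtered; pre-test checked labelling, adsorption and aggregation. Incubated 5 min at 24 °C before MST.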

[2] = cited from earlier work
[3] = test system: SIRT1; assay: Immunostaining targeting SIRT1 in mouse liver; type: in vivo, C57BL/6J mice; details: ethanol-fed mice, oral SSa
Procedure, shortened: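 Male C57BL/6J mice (8 weeks) on the NIAAA chronic-plus-binge model: 5 days of Lieber–DeCarli control liquid diet, then 5% (v/v) ethanol liquid diet for 14 days. Oral SSa 5, 10 or 15 mg/kg once daily for 7 days. Day-15 oral ethanol binge; harvest under isoflurane 9 h later. Livers fixed in 4% paraformaldehyde, 5 µm sections, SIRT1 immunofluorescence imaged confocally; n = 3.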

[4] = test system: chronic-plus-binge ethanol-fed mice with hepatic SIRT1 knockdown; assay: NIAAA model in mice with hepatic SIRT1 knockdown; type: in vivo, C57BL/6J mice
Procedure, shortened: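 Hepatic SIRT1 knockdown in C57BL/6J mice by tail-vein AAV8-TBG-miR30 shRNA against mouse SIRT1, with ZsGreen tag (1 × 10^12 vg/mouse); AAV8-TBG-ZsGreen as control. Four weeks later: NIAAA chronic-plus-binge ethanol model with oral test compound once daily for 7 days. Knockdown checked by liver ZsGreen fluorescence and SIRT1 western blot. Body weight tracked, n = 6.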

[5] = test system: SIRT1, PGC-1α, PPAR-α, Deptor, mTOR, p-mTOR (liver); assay: Western blot of liver proteins, with or without hepatic SIRT1 knockdown; type: in vivo, C57BL/6J mice; details: ethanol-fed mice, oral SSa
[6] = test system: HepG2 cells; assay: ROS levels by flow cytometry in ethanol-treated HepG2 cells; type: cell-based, human; details: ethanol + compound
[7] = test system: chronic-plus-binge ethanol-fed mice; assay: Chronic-plus-binge ethanol-fed; type: in vivo, C57BL/6J mice
[8] = test system: HepG2 cells; assay: Oil Red O staining of ethanol-induced lipid storage in HepG2 cells; type: cell-based, human; details: compound 7.5 μmol/L
[9] = test system: SIRT1, SREBP-1C, PPAR-α and their target genes (liver mRNA); assay: qRT-PCR of lipid metabolism genes and SIRT1 in liver of ALD mice; type: in vivo, C57BL/6J mice; details: ethanol-fed mice, oral SSa
Procedure, shortened: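 NIAAA chronic-plus-binge model in C57BL/6J mice: 14-day 5% ethanol Lieber–DeCarli diet, oral SSa (5–15 mg/kg) daily for 7 days, ethanol binge on day 15, liver harvested 9 h later. Liver mRNA measured by SYBR Green qRT-PCR (25 nmol/L primers), β-actin reference, delta-delta Ct method. Protein by western blot: 20 µg per lane, 10% SDS-PAGE, ECL detection.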

[10] = test system: PGC-1α, PPAR-α, CPT-1α, ACC-1, SREBP-1C, FAS, SCD-1 (liver mRNA); type: in vivo, C57BL/6J mice; details: ethanol-fed mice, oral SSa
[11] = Plasma concentration of SSa, SSB1 and SGA after oral SSa; type: in vivo, mice; details: for course of plasma level after administration (in words): after oral SSa 50 mg/kg
Procedure, shortened: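 Mice fasted 24 h, then given SSa 50 mg/kg by oral gavage. About 100 µL retro-orbital blood taken at 0, 0.5, 1, 2, 4, 6, 8, 10, 12 and 24 h; 9 mice per time point, three mice pooled per sample, n = 3. Plasma SSa, SSB1 and SGA measured by UHPLC-MS/MS against plasma-matrix calibration and QC standards. AUC by moment analysis with log-trapezoidal method.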

[12] = test system: SIRT1; assay: Hepatic SIRT1 protein over time after gavage with SSa solution; type: in vivo, mice; details: 0-12 h after gavage with SSa solution
[13] = test system: liver, kidney, spleen, lung and heart; assay: Short-term toxicity of SSa, 14 days by gavage, HE staining of organs; type: in vivo; details: male C57BL/6J mice, SSa 15 mg/kg/daily
[14] = mice, after intragastric SSa 50 mg/kg

C[C@H]1O[C@@H](O[C@H]2CC[C@@]3(C)[C@@H](CC[C@]4(C)[C@@H]3C=C[C@]35OC[C@@]6(CCC(C)(C)C[C@H]63)[C@@H](O)C[C@]54C)[C@]2(C)CO)[C@H](O)[C@@H](O[C@@H]2O[C@H](CO)[C@@H](O)[C@H](O)[C@H]2O)[C@H]1O [SSa, Saikosaponin A]
Kd [1]: ~25.2 µM
intestinal absorption after oral administration [2]: poor absorbance in the intestine when administered orally
toxicity under intravenous injection [2]: marked hemolysis under intravenous injection
SIRT1 entry into the nucleus (liver immunofluorescence) [3]: promoted SIRT1 entry into the nucleus
body weight with hepatic SIRT1 knockdown ([4]; SSa administration for 7 days): had no effect on body weight
NAD+/NADH with hepatic SIRT1 deficiency ([4]; ethanol-fed mice, oral SSa): the increase of NAD^+/NADH induced by SSa was also inhibited
hepatic pathology and lipid deposition with hepatic SIRT1 deficiency ([4]; ethanol-fed mice, oral SSa): prevents the SSa’s improvement in alcohol-induced hepatic pathology and lipid deposition
liver function recovery with hepatic SIRT1 knockdown ([4]; ethanol-fed mice, oral SSa): mitigated SSa’s improvement in alcohol-induced liver function recovery
liver PGC-1α, PPAR-α and Deptor protein with SIRT1 deficiency [5]: decreases the expression of PGC-1α, PPAR-α and Deptor induced by SSa treatment
ethanol-induced ROS production [6]: significantly limited ethanol-induced ROS production
body weight and liver index ([7]; SSa 5, 10, 15 mg/kg oral): improved body weight and liver index in a dose-dependent manner
NAD+/NADH ratio in liver homogenate ([7]; oral SSa): increased the NAD^+/NADH ratio
TC and TG in liver homogenate ([7]; oral SSa): significantly reduced alcohol-induced TC and TG accumulation in the liver
liver function and plasma TC, TG, γ-GT, De Ritis ratio ([7]; oral SSa): significantly ameliorated liver function and reduced the plasma TC, TG, γ-GT content and De Ritis ratio
liver lipid deposition (Oil red O staining) ([7]; oral SSa): reduced alcohol-induced liver lipid deposition in a dose-dependent manner
liver pathology (HE staining) ([7]; oral SSa): improves liver pathological injury
ethanol-induced lipid droplet accumulation (Oil red O) [8]: significantly reduced the lipid droplet accumulation induced by ethanol
liver mRNA of SREBP-1C and its target genes [9]: decreased the elevation of SREBP-1C, ACC-1, FAS and SCD-1 induced by alcohol
alcohol-induced decrease of SIRT1 expression in the liver ([9]; mRNA and protein (Fig. 2I, J)): can reverse this phenomenon
liver PGC-1α, PPAR-α, CPT-1α mRNA with SIRT1 knockdown [10]: inhibits the upregulation of PGC-1α, PPAR-α, CPT-1α induced by SSa
liver mRNA of SREBP-1C, ACC1, FAS and SCD-1 ([10]; reversed by SIRT1 knockdown): decreased the mRNA expression of SREBP-1C, ACC1, FAS and SCD-1
maximal (peak) plasma concentration [11, 14]: 63.31 ng/mL
course of plasma level after administration (in words) ([11]; mice): almost completely metabolized after 2 h of administration
course of plasma level after administration (in words) ([11]; mice, listed as SSA): quickly metabolized after administration
Tmax ([11]; mouse, plasma, po, 50 mg/kg): 30 min
hepatic SIRT1 protein abundance over time [12]: enhanced hepatic SIRT1 protein abundance at 4–12 h
short-term toxicity: pathological changes of liver, kidney, spleen, lung and heart (HE) [13]: no significant pathological changes

C[C@H]1O[C@@H](O[C@H]2CC[C@@]3(C)[C@@H](CC[C@]4(C)[C@@H]3C=CC3=C5CC(C)(C)CC[C@]5(CO)[C@@H](O)C[C@]34C)[C@]2(C)CO)[C@H](O)[C@@H](O[C@@H]2O[C@H](CO)[C@@H](O)[C@H](O)[C@H]2O)[C@H]1O [SSB1, Saikosaponin B1]
ethanol-induced ROS production [6]: had no effect on ROS
ethanol-induced lipid droplet accumulation (Oil red O) [8]: had no significant effect
maximal (peak) plasma concentration [11, 14]: 105.12 ng/mL
time of first detection in plasma [11, 14]: 0.5 h
time of peak plasma concentration [11, 14]: 1 h
course of plasma level after administration (in words) ([11]; mice): undetectable after 6 h of administration; also recorded: quickly metabolized after administration
